Experimental data taken from PubChem BioAssay.
Calls of active or inactive are those of the source.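 The calls were made as follows, unless noted: active = inhibition at or above 50% at 10 µM; inactive = inhibition below 50%.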

Tests used:
[1] = inhibitors of TNFa-induced NFkB p65 translocation, primary screen, imaging, HUVEC, MLSMR starter and 10KST1 sets (AID 438;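 active = inhibition above 20% together with a positive visual image hit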;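 also: compound added about 3h40 before a 20 min TNFalpha stimulation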;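 as to inhibition: signal is the nuclear over cytoplasmic p65 intensity ratio per well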); conditions: HUVEC TNFa-induced p65 nuclear translocation; cell count: measured here: nuclei count (cytotoxicity indicator), at 2.08 µM; inhibition: at 2 µM, stronger effect = higher value, 0% TNFa-plus-vehicle, 100% no-TNFa wells
[2] = inhibitors of mutant huntingtin aggregation, primary screen, imaging, exon1htt(103Q)mCFP cells, high-content imaging (AID 483;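 active = visual image review flags a hit and inhibition of aggregation exceeds 20%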;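 also: compound exposure lasted 3 days before fixation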;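 as to nuclei count: percent of the per-plate median nuclei count of sample wells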); conditions: exon1htt(103Q)mCFP cell line, aggregate imaging, at 2 µM; inhibition of aggregation: stronger effect = higher value; nuclei count: measured here: cell count, toxicity
[3] = inhibitors of E-selectin induction by TNFa, primary screen, imaging, HUVEC, immunofluorescence, MLSMR starter and 10KST1 sets (AID 487;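 active = visually confirmed hit in the image check and inhibition above 20%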;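 as to inhibition: signal is fraction of cell area covered by stained E-selectin grains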;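 as to nuclei count: 100% = median nuclei count of all wells on the same plate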); conditions: HUVEC TNFalpha-induced E-selectin immunofluorescence imaging, at 2 µM; inhibition: stronger effect = higher value; nuclei count: measured here: cell number, toxicity
[4] = biological target: Voltage-gated potassium channel subunit beta-2 (Rattus norvegicus) (UniProt P62483); assay: KvBeta enzyme negative modulators, primary screen, biochemical, NADPH fluorescence (AID 622;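 active = fluorescence slope higher than the sample average by over 3 SD, cut at about -0.22 in these data, passing the limit was not always enough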;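 also: slope of raw intensity against log time taken from 70 to 1610 s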); conditions: recombinant KvBeta, 4-cyanobenzaldehyde reduction, at 10 µM, stronger effect = higher value
[5] = biological target: Voltage-gated potassium channel subunit beta-2 (Rattus norvegicus) (UniProt P62483); assay: KvBeta positive modulators, primary screen, biochemical, NADPH fluorescence (AID 623;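 active = NADPH fluorescence slope more negative than the mean of all samples by about 3 SD, 99.7% confidence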;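 also: fluorescence intensity change per second fitted from 20 to 320 s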); conditions: Recombinant KvBeta, NADPH fluorescence decrease slope, 10 min; at 10 µM; stronger effect = lower value
[6] = biological target: Muscarinic acetylcholine receptor M4 (Homo sapiens) (UniProt P08173); assay: compounds altering M4/GIRK thallium flux, either direction, primary screen, M4 allosteric agonist project, cell-based, HEK293 M4/GIRK, BTC-AM (AID 625;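 active = fluorescence slope after compound addition differing from the mean of all tested samples at 99.7% confidence, mostly higher but some lower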;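 also: thallium influx through GIRK channels coupled to M4 in HEK293 cells with BTC-AM dye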); conditions: at 10 µM, actives lie on both sides
Procedure, shortened: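 assay system = HEK293 cells with M4 receptor and GIRK channels | medium = pH 7.3 thallium assay buffer | doses = 10 µM final, single point | timing = cells overnight at 37 °C, BTC-AM loading 1 h, reads 2 min total | signal = BTC-AM fluorescence, 1 Hz kinetic reads | read-out = post-addition slope, 15–24 s, of baseline-normalized fluorescence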

[7] = inhibitors of Sendai virus-induced IRF3 signaling, primary screen, TLR/RLR signaling modifier project, cell-based, Sendai virus stimulus, luciferase, 10K MLSCN set (AID 602276); conditions: HEK293 RL24 IRF3 luciferase reporter, at 10 µM, stronger effect = higher value;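 also: firefly luciferase from ISG56 promoter only with Renilla not read in this screen; 0% = Sendai virus plus DMSO and 100% = medium plus DMSO without virus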
[8] = inhibitors of poly I:C-induced TLR3 signaling, primary screen, cell-based, poly I:C stimulus, luciferase, 10K MLSCN set (AID 602277;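 active = inhibition of the reporter signal at or above 50%; inactive = inhibition below 50%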); conditions: HEK293-TLR3 RL24 IRF3 luciferase reporter, at 10 µM, stronger effect = higher value

Chain of Muscarinic acetylcholine receptor M4 (Homo sapiens) (P08173 whole entry, looked up): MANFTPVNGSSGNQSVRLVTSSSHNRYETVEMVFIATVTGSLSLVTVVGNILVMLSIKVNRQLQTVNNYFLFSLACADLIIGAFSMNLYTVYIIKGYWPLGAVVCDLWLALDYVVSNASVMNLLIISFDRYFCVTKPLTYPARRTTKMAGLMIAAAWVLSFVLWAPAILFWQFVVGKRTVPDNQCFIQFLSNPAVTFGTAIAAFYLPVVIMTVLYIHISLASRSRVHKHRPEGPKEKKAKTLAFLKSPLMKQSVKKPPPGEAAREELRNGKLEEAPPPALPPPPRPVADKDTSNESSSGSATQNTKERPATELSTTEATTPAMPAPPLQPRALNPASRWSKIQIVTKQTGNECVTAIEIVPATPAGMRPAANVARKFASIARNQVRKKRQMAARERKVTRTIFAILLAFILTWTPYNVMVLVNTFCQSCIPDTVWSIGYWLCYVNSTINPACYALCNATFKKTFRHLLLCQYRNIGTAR
Chain of Voltage-gated potassium channel subunit beta-2 (Rattus norvegicus) (P62483 whole entry, looked up): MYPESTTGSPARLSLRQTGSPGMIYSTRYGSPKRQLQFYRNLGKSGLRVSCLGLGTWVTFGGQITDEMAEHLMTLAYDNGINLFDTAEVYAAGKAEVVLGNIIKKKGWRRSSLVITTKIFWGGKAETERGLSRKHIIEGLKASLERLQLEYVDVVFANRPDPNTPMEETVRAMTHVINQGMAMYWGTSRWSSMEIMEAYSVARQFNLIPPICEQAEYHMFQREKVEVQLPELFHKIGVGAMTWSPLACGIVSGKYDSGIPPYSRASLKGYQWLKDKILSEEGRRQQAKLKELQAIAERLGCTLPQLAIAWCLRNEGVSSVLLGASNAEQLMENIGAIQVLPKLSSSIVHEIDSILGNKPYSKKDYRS

Structure (SMILES): Cc1ccccc1N(CC(=O)NCC1CCCO1)C(=O)C1(C)CC(=O)N=C2C=CC=CN21 (centres undefined)
- cell count [1]: 651
- inhibition [1]: -9.4% (inactive)
- inhibition of aggregation [2]: -3.5% (inactive)
- nuclei count [2]: 100%
- inhibition [3]: -111% (inactive)
- nuclei count [3]: 133%
- fluorescence slope [4]: -0.492 (inactive)
- NADPH fluorescence slope [5]: -9.2e-06 (inactive)
- fluorescence slope [6]: 0.00558 (inactive)
- inhibition [7]: 3.63% (inactive)
- inhibition [8]: 1.93% (inactive)

Structure (SMILES): CC(C)(C)c1cc(C(=S)N2CCN(CCO)CC2)cc(C(C)(C)C)c1O
- cell count [1]: 667
- inhibition [1]: -1.4% (inactive)
- inhibition of aggregation [2]: 10.4% (inactive)
- nuclei count [2]: 105%
- inhibition [3]: -150% (inactive)
- nuclei count [3]: 128%
- fluorescence slope [4]: -0.534 (inactive)
- NADPH fluorescence slope [5]: -4.4e-05 (inactive)
- fluorescence slope [6]: 0.00566 (inactive)
- inhibition [7]: 24.4% (inactive)
- inhibition [8]: 29.9% (inactive)

Structure (SMILES): COCCCNC(=O)CC(NS(=O)(=O)c1ccc(Cl)cc1)c1ccco1 (centres undefined)
- cell count [1]: 402
- inhibition [1]: 0.3% (inactive)
- inhibition of aggregation [2]: -20.4% (inactive)
- nuclei count [2]: 112%
- inhibition [3]: -62.8% (inactive)
- nuclei count [3]: 121%
- fluorescence slope [4]: -0.541 (inactive)
- NADPH fluorescence slope [5]: -4.5e-05 (inactive)
- fluorescence slope [6]: 0.00644 (inactive)
- inhibition [7]: 11.7% (inactive)
- inhibition [8]: 20.4% (inactive)

Structure (SMILES): COCCOC(=O)C1=C(C)Nc2ncnn2C1c1ccc(F)cc1 (centres undefined)
- cell count [1]: 743
- inhibition [1]: -0.4% (inactive)
- inhibition of aggregation [2]: 24.6% (inactive)
- nuclei count [2]: 71.5%
- inhibition [3]: 12.9% (inactive)
- nuclei count [3]: 124%
- fluorescence slope [4]: -0.369 (inactive)
- NADPH fluorescence slope [5]: -0.000107 (inactive)
- fluorescence slope [6]: 0.00592 (inactive)
- inhibition [7]: 6.2% (inactive)
- inhibition [8]: 19.4% (inactive)

Structure (SMILES): Cc1n[nH]c(C)c1S(=O)(=O)N1CCN(c2ccccn2)CC1
- cell count [1]: 407
- inhibition [1]: -8.5% (inactive)
- inhibition of aggregation [2]: 12.4% (inactive)
- nuclei count [2]: 76%
- inhibition [3]: -43.6% (inactive)
- nuclei count [3]: 108%
- fluorescence slope [4]: -0.485 (inactive)
- NADPH fluorescence slope [5]: 5e-05 (inactive)
- fluorescence slope [6]: 0.00681 (inactive)
- inhibition [7]: -0.889% (inactive)
- inhibition [8]: 2.25% (inactive)

Structure (SMILES): CCOC(=O)C1CCCN(c2nc3ccccc3nc2C(C#N)C(=O)NCc2ccccc2)C1 (centres undefined)
- cell count [1]: 703
- inhibition [1]: 9.6% (inactive)
- inhibition of aggregation [2]: -4.3% (inactive)
- nuclei count [2]: 103%
- inhibition [3]: -40% (inactive)
- nuclei count [3]: 126%
- fluorescence slope [4]: -0.459 (inactive)
- NADPH fluorescence slope [5]: -2.8e-05 (inactive)
- fluorescence slope [6]: 0.00538 (inactive)
- inhibition [7]: 7.48% (inactive)
- inhibition [8]: 12.6% (inactive)

Structure (SMILES): CC(c1ccccc1)N1C(=O)c2ccc(C(=O)NCc3ccco3)cc2C1=O (centres undefined)
- cell count [1]: 710
- inhibition [1]: 6.3% (inactive)
- inhibition of aggregation [2]: -0.8% (inactive)
- nuclei count [2]: 107%
- inhibition [3]: 23.2% (inactive)
- nuclei count [3]: 93.8%
- fluorescence slope [4]: -0.46 (inactive)
- NADPH fluorescence slope [5]: -2.6e-05 (inactive)
- fluorescence slope [6]: 0.00569 (inactive)
- inhibition [7]: -11.4% (inactive)
- inhibition [8]: 51.6% (active)

Structure (SMILES): CCc1nccn1S(=O)(=O)c1ccc2ccc(C)cc2c1
- cell count [1]: 319
- inhibition [1]: -8.5% (inactive)
- inhibition of aggregation [2]: -4.1% (inactive)
- nuclei count [2]: 104%
- inhibition [3]: -60.6% (inactive)
- nuclei count [3]: 112%
- fluorescence slope [4]: -0.512 (inactive)
- NADPH fluorescence slope [5]: 1.6e-05 (inactive)
- fluorescence slope [6]: 0.00461 (inactive)
- inhibition [7]: -9.41% (inactive)
- inhibition [8]: -15.4% (inactive)

Structure (SMILES): C=CCn1c(=O)/c(=C/c2ccc(O)cc2)s/c1=C(/C#N)c1nnc2n1CCCCC2
- cell count [1]: 483
- inhibition [1]: -0.5% (inactive)
- inhibition of aggregation [2]: 11.1% (inactive)
- nuclei count [2]: 112%
- inhibition [3]: -5.3% (inactive)
- nuclei count [3]: 116%
- fluorescence slope [4]: -0.332 (inactive)
- NADPH fluorescence slope [5]: -4.5e-05 (inactive)
- fluorescence slope [6]: 0.00728 (inactive)
- inhibition [7]: 17.7% (inactive)
- inhibition [8]: -30% (inactive)

Structure (SMILES): COC(=O)c1ccccc1NC(=O)CSc1nnnn1C1CCCCC1
- cell count [1]: 309
- inhibition [1]: -3.7% (inactive)
- inhibition of aggregation [2]: -19.4% (inactive)
- nuclei count [2]: 108%
- inhibition [3]: -39.4% (inactive)
- nuclei count [3]: 81.2%
- fluorescence slope [4]: -0.545 (inactive)
- NADPH fluorescence slope [5]: -3.8e-05 (inactive)
- fluorescence slope [6]: 0.00503 (inactive)
- inhibition [7]: 3.68% (inactive)
- inhibition [8]: 20.1% (inactive)

Structure (SMILES): COc1ccccc1NC(=O)c1ccc(NC(=O)CSc2nnnn2C)cc1
- cell count [1]: 253
- inhibition [1]: -3.2% (inactive)
- inhibition of aggregation [2]: -0.5% (inactive)
- nuclei count [2]: 85.1%
- inhibition [3]: -63% (inactive)
- nuclei count [3]: 100%
- fluorescence slope [4]: -0.385 (inactive)
- NADPH fluorescence slope [5]: -7.2e-05 (inactive)
- fluorescence slope [6]: 0.00533 (inactive)
- inhibition [7]: 12.1% (inactive)
- inhibition [8]: 25.6% (inactive)

Structure (SMILES): COc1cccc(OC)c1C(=O)N1CCOCC1
- cell count [1]: 505
- inhibition [1]: -7.7% (inactive)
- inhibition of aggregation [2]: 7.2% (inactive)
- nuclei count [2]: 103%
- inhibition [3]: -105% (inactive)
- nuclei count [3]: 126%
- fluorescence slope [4]: -0.536 (inactive)
- NADPH fluorescence slope [5]: -3.1e-05 (inactive)
- fluorescence slope [6]: 0.00602 (inactive)
- inhibition [7]: 17.5% (inactive)
- inhibition [8]: 25.3% (inactive)

Structure (SMILES): CCOC(=O)Cc1nnc(NC(=O)CSc2nnc3c4ccccc4n(C(C)C)c3n2)s1
- cell count [1]: 359
- inhibition [1]: -7.7% (inactive)
- inhibition of aggregation [2]: -10.9% (inactive)
- nuclei count [2]: 94.3%
- inhibition [3]: -158% (inactive)
- nuclei count [3]: 90.2%
- fluorescence slope [4]: -0.554 (inactive)
- NADPH fluorescence slope [5]: -3.3e-05 (inactive)
- fluorescence slope [6]: 0.00407 (inactive)
- inhibition [7]: 18% (inactive)
- inhibition [8]: 25.8% (inactive)

Structure (SMILES): CC(C)C(=O)Nc1nnc(CCc2nnc(NC(=O)C(C)C)s2)s1
- cell count [1]: 793
- inhibition [1]: -10.1% (inactive)
- inhibition of aggregation [2]: 9.8% (inactive)
- nuclei count [2]: 89.2%
- inhibition [3]: -80.3% (inactive)
- nuclei count [3]: 114%
- fluorescence slope [4]: -0.552 (inactive)
- NADPH fluorescence slope [5]: 1.7e-05 (inactive)
- fluorescence slope [6]: 0.00508 (inactive)
- inhibition [7]: 14.6% (inactive)
- inhibition [8]: 19.9% (inactive)
